System: MS2 coat protein
Experiment: apparent Kd, MS2 coat protein; higher = weaker binding; RNA-MaP array; FMN 200 µM where present
Summary of the method: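 Green signal was scaled to red-channel RNA signal and control-cluster median Fmax, and the apparent Kd was taken as the median of filtered per-cluster binding-curve fits. The binding series used SNAP-549-labelled MS2 coat protein from 0.7 or 1.5 nM, doubling to 3 µM, on designs transcribed by stalled E. coli RNA polymerase on Illumina sequencing-chip clusters. Each series ran without and then with constant ligand in 100 mM Tris-HCl pH 7.5, 80 mM KCl, 4 mM MgCl2, BSA, DTT, yeast tRNA and Tween-20.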

[1] = designed as: OFF switch for flavin mononucleotide, no ligand
[2] = ligand present: flavin mononucleotide, designed as: OFF switch for flavin mononucleotide
[3] = designed as: ON switch for flavin mononucleotide, no ligand
[4] = ligand present: flavin mononucleotide, designed as: ON switch for flavin mononucleotide

| Sequence | apparent Kd [1] [nM] | apparent Kd [2] [nM] | apparent Kd [3] [nM] | apparent Kd [4] [nM] |
| --- | --- | --- | --- | --- |
| AAAUAAGUUGCAGGAUAUUAUUUUUAAUAAAUAUAAGAAGGGCAACAAACCUCACAUGAGGAUCACCCAUGUACCCAUGCAUCU | 97.8 | 38.4 |  |  |
| ACAUAGUUAGGAUAUGCUGCUCGUCACUUGCGUGAUGAGUAGCAGAAGGAACAUGAGGAUCACCCAUGUAAAGA | 29.9 | 29.5 |  |  |
| GCGUAAUAGGUGUAGCUAGUCGUGCAAGAAGGGUGGUGAACAUGAGGAUCACCCAUGUGGUCAGUACAGGAUAUUGCUAUACGA |  |  | 561 | 162 |
| ACGUGUUAUACAGGAUAUGUAUAGGAAUAAUCAUACAGUUAUUAAUUAAUGACAGAAGGGUAAACAUGAGGAUCACCCAUGUCA | 546 | 390 |  |  |
| GGAUGACAUAGUCAUCCUUAACGAACAUGAGGAUCACCCAUGUAGGAUAUGCUACUCAAAGAGUAGCAGAAGGACAUGUGUCUU | 27.2 | 157 |  |  |
| GUAGGGAUUACAUGAGGAUCACCCAUGUCAGAACGGGUAAUCAGAAGGUAUUAUUAGGGAGAGGGUAAGGAUAUGAUUUUUUAU |  |  | 433 | 344 |
| UCAGGCUUCGAGAAGGACAUGAAUCGUAGCAUUGCUACGAUCAUUGAUACAUGAGGAUCACCCAUGUAGGAUAUCGGAGUCUGC | 5.99 | 6.75 |  |  |
| AAAAACGGAGGAUAUACAAAAAAAAAAAAAAAAAAAAUGGGACAUGAGGAUCACCCAUGUAGAAGGCCGAAAAA | 72 | 164 |  |  |
| UUUUUAUGAGAGAAGGAGGACUUCAUGAGGAUCACCCAUGUGUUAGUACUUAGGAUAUUUAAUAACAUGAGGAUCACCCAUGUC |  |  | 51.1 | 48.6 |
| AGCAUGUUUACAUGAGGAUCACCCAUGUUUUUUAAGGAUAUCAGAAGGUACAUUUUGAGUUAGAGUAAGGAUAUGAUAUAUGCG |  |  | 11.9 | 8.82 |
| UAAUAAUAGCAAGGAUAUGGUUAUUAUAAUAUACCAGAAGGUGCACAUGAGGAUCACCCAUGUUUUAUAAUUUGUAAUUUAAAU | 30.7 | 27.3 |  |  |
| GGAGGACAUGAGGAUCACCCAUGUGGAUGGGCGCUAGGAUAUGCGUGCGGGAAGAGUGGAGCAGAAGGAGUGGGUU |  |  | 48.3 | 42.2 |
| AGAGCCUCGUGAGGAUAUACAUGAGGAUCACCCAUGUAAAUGAAUGAACGGUGGAAACACCGAAUGUAGAAGGCACGAGGCUCA | 37.9 | 223 |  |  |
| GGAUAGGACAGAGGAUAUACGUGCUAGAGAUACUAGCAAAGUUUCCUCACAUGAGGAUCACCCAUGUAGAAGGCUGUCCUAUCG | 21.8 | 505 |  |  |
| CUUGUUGUCGAGGAUAUGCACCAGCUCACUGACGCAGAAGGCGACACAUGAGGAUCACCCAUGUCAGUUCGCGU | 37.4 | 225 |  |  |
| UUGGACGUCGUAGGAUAUGUAGGACAUUCCUACAUGAGGAUCACCCAUGUUGACAUGGAAGAAGGACAGAAGGACGAUGUCCAU |  |  | 152 | 10.6 |
| AACGUGGCUUAGGAUAUUGCUACGCAAAAGUAACAAGAAGGAGGCACAUGAGGAUCACCCAUGUGAUUCGUUGA | 19.8 | 44.9 |  |  |
| AUAUAGUCAGGAUAUCGAAAUAUAUAUUAAUAUAUAUAAUACGAGAAGGGACAUGAGGAUCACCCAUGUAGUAA | 25.7 | 31.1 |  |  |
| GCGAAUUUGUGAGGAUAUACAUAAUUUAUAACUGUAGAAGGCACAAACCUCAAGACAUGAGGAUCACCCAUGUGGAAUUUCGCU | 131 | 192 |  |  |
| UUGAGGUGCAAGAAGGGUCACAUGAGGAUCACCCAUGUCAUGUGAAGUCUCGAGAUUUUAUGUGGAUAGGAUAUUGCACCGAAC |  |  | 203 | 113 |
| AACACGAGAGGUGUUGUCUAAUCACAUGAGGAUCACCCAUGUAAGGAUAUCGCGGCUAUCGGCAUCGAGAAGGUACAGGGAGCA | 17.8 | 38.2 |  |  |
| UCGCGGGUGCAGAAGGGAUAGGCCUAUUGUCGUGGAGUCUAAACUUAACAUGAGGAUCACCCAUGUCAGGAUAUGCCCACGCGA | 9.17 | 10.2 |  |  |
| GAGACUACCGAGAAGGGCAUAUUAAGACUCUUCGUACUACGCCUAGACAUGAGGAUCACCCAUGUGCAGGAUAUCGAGCGGCUC | 6.38 | 6.05 |  |  |

— the EternaBench riboswitch data
